Active and inactive are the calls of the source. The rule behind the calls is not given here.
How the values were obtained:
[1] = molecular target: Transient receptor potential cation channel subfamily V member 1 (Rattus norvegicus) (UniProt O35433); experiment: Antagonist activity at rat TRPV1 expressed in Xenopus laevis oocytes assessed as blockage of capsaicin-induced current at holding potential -60 mV at 10 uM by two-microelectrode voltage -clamp amplifier; format: functional, cell-based; parameters: scale not given: the % may be the effect or the level left; conditions: Oocyte
[2] = molecular target: Transient receptor potential cation channel subfamily V member 1 (Rattus norvegicus, UniProt O35433); experiment: Antagonist activity at rat TRPV1 expressed in Xenopus laevis oocytes assessed as blockage of capsaicin-induced current at holding potential -60 mV by two-microelectrode voltage -clamp amplifier; format: functional, cell-based, Oocyte
[3] = molecular target: Transient receptor potential cation channel subfamily V member 1 (Rattus norvegicus) (UniProt O35433); experiment: Antagonist activity at rat TRPV1 expressed in Xenopus laevis oocytes assessed as blockage of capsaicin-induced current at depolarizing membrane potential and 10 uM by two-microelectrode voltage -clamp amplifier; format: functional, cell-based; conditions: Oocyte
Summary of the method: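 Voltage-dependence protocol in rat TRPV1 oocytes, Mg2+ Ringer's, 20 C. Currents were evoked by 10 μM capsaicin with a linear ramp from -60 to +60 mV over 5 s (25 mV/s), with or without 10 μM compound. Leak current measured without agonist was subtracted. Fractional block was plotted against voltage and fitted to the Woodhull model.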

[4] = Antagonist activity at TRPM8; format: functional
[5] = Antagonist activity at NMDAR; format: functional
[6] = Antagonist activity at TRPM8 at 1 uM; format: functional; parameters: scale not given: the % may be the effect or the level left
[7] = Antagonist activity at NMDAR at 1 uM; format: functional; parameters: scale not given: the % may be the effect or the level left
[8] = Antagonist activity at TRPM8 at 10 uM; format: functional; parameters: scale not given: the % may be the effect or the level left
[9] = Antagonist activity at NMDAR at 10 uM; format: functional; parameters: scale not given: the % may be the effect or the level left
[10] = Selectivity ratio of IC50 for TRPM8 to IC50 for rat TRVP1
[11] = Selectivity ratio of IC50 for NMDAR to IC50 for rat TRVP1
[12] = molecular target: Transient receptor potential cation channel subfamily V member 1 (Rattus norvegicus) (UniProt O35433); experiment: Competitive inhibition of rat TRPV1 expressed in Xenopus laevis oocytes; format: cell-based; conditions: Oocyte
[13] = molecular target: Transient receptor potential cation channel subfamily V member 1 (Rattus norvegicus) (UniProt O35433); experiment: Agonist activity at rat TRPV1 expressed in Xenopus laevis oocytes assessed as stimulation of capsaicin-induced current at holding potential -60 mV at 10 uM by two-microelectrode voltage -clamp amplifier; format: functional, cell-based; conditions: Oocyte
Summary of the method: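 Rat TRPV1-expressing Xenopus oocytes under two-electrode voltage clamp at -60 mV in Mg2+ Ringer's buffer, 20 C. Compound at 10 μM applied without capsaicin, and the inward current it activated was recorded.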

[14] = molecular target: Transient receptor potential cation channel subfamily V member 1 (Rattus norvegicus) (UniProt O35433); experiment: Antagonist activity at rat TRPV1 expressed in Xenopus laevis oocytes assessed as blockage of capsaicin-induced current at negative membrane potentials and 10 uM by two-microelectrode voltage -clamp amplifier; conditions: Oocyte

Sequence of Transient receptor potential cation channel subfamily V member 1 (Rattus norvegicus) (O35433 whole entry): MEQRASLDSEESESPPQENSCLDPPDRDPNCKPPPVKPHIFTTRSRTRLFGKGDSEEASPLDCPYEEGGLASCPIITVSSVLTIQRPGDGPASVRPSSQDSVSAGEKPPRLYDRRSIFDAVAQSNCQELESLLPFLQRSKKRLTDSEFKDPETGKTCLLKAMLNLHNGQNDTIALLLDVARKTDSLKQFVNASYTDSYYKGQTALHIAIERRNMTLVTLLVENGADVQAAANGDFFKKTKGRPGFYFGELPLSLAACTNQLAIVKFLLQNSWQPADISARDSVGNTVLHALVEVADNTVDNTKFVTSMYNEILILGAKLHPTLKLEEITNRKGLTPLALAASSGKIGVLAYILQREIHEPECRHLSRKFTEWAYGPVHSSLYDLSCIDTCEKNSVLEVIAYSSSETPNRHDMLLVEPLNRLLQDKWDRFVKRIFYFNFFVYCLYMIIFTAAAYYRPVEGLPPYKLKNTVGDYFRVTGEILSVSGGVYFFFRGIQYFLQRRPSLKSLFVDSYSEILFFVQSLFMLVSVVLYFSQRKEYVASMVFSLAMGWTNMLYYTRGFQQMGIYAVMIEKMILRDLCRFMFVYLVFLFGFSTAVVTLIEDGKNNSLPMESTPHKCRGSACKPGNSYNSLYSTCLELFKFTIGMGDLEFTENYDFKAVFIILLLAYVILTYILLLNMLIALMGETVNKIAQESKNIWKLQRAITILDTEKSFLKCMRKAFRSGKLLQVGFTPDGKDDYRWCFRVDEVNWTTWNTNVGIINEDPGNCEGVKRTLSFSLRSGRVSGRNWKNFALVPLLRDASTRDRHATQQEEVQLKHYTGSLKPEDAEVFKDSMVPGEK
Sequence of Transient receptor potential cation channel subfamily V member 1 (O35433 whole entry): as above

Compound	IC50 [2] [µM]	further results
CCN(CC)CCCN1CC(=O)N(CCc2ccc(Cl)cc2Cl)C(CC(=O)N(CCc2ccc(Cl)cc2Cl)CC(N)=O)C1=O (configuration not stated)		Activity [1]: 3%
CN(C)CCCNc1nc(NCCc2c[nH]c3ccccc23)nc(NCCc2c[nH]c3ccccc23)n1	2.33	
CN(C)CCCNc1nc(NCCc2cccc(F)c2)nc(NCCc2cccc(F)c2)n1	0.3	
CN(C)CCCNc1nc(NCc2ccc(C(=O)O)cc2)nc(NCc2ccc(C(=O)O)cc2)n1	178	
CN(C)CCCNc1nc(NCc2ccc3c(c2)OCO3)nc(NCc2ccc3c(c2)OCO3)n1	4.98	
CN(C)CCCNc1nc(NCc2ccc(F)cc2F)nc(NCc2ccc(F)cc2F)n1	3.3	
CN1CCCC1CCNc1nc(NCCc2ccc(Cl)cc2)nc(NCCc2ccc(Cl)cc2)n1 (configuration not stated)	1.2	
CN(C)CCCNc1nc(N2CCN(C(c3ccc(F)cc3)c3ccc(F)cc3)CC2)nc(N2CCN(C(c3ccc(F)cc3)c3ccc(F)cc3)CC2)n1	56.4	
CN1CCC(N2CCN(c3nc(NCCc4ccc(F)cc4)nc(NCCc4ccc(F)cc4)n3)CC2)CC1	70.9	
CCCCNCC(=O)N(CCc1ccc(Cl)cc1Cl)CC(=O)N(CCc1ccc(Cl)cc1Cl)CC(N)=O		Activity [1]: 34%
CN(C)CCCOc1nc(NCCc2ccc(F)cc2)nc(NCCc2ccc(F)cc2)n1	6.14	
CN(C)CCCNc1nc(NCCc2ccc(F)cc2)nc(NCCc2ccc(F)cc2)n1	0.05	Activity [3]: inactive; IC50 [4]: 7.5 µM; IC50 [5]: 9.2 µM; Activity [6]: 37%; Activity [7]: 25%; Activity [8]: 55%; Activity [9]: 51%; Ratio IC50 [10]: 150; Ratio IC50 [11]: 150; inhibition [12]: inactive; Activity [13]: inactive; Activity [14]: Active
CN(C)CCCNCC(=O)N(CCc1ccc(Cl)cc1Cl)CC(=O)N(CCc1ccc(Cl)cc1Cl)CC(N)=O		Activity [1]: 55%
NC(=O)CN(CCc1ccc(Cl)cc1Cl)C(=O)CN(CCc1ccc(Cl)cc1Cl)C(=O)CNCCCO		Activity [1]: 32%
CN(C)CCCNc1nc(NCCc2ccccc2F)nc(NCCc2ccccc2F)n1	0.45	
CN1CCCC1CCN(CC(N)=O)C(=O)CC1C(=O)N(CCc2ccc(Cl)cc2Cl)CC(=O)N1CCc1ccc(Cl)cc1Cl (configuration not stated)		Activity [1]: 40%
CN(C)CCCNc1nc(NCCc2ccc([N+](=O)[O-])cc2)nc(NCCc2ccc([N+](=O)[O-])cc2)n1	1.63	
CN1CCCC1CCN1CC(=O)N(CCc2ccccc2)C(CC(=O)N(CCc2ccc(Cl)cc2Cl)CC(N)=O)C1=O (configuration not stated)		Activity [1]: 28%
CN(C)CCCNCC(=O)N(CCc1ccc(Cl)cc1)CC(=O)N(CCc1ccc(Cl)cc1)CC(N)=O		Activity [1]: 45%
CN(C)CCCNc1nc(NCCc2ccc(Cl)cc2Cl)nc(NCCc2ccc(Cl)cc2Cl)n1	1.21	
CN(C)CCNc1nc(NCCc2ccc(Cl)cc2)nc(NCCc2ccc(Cl)cc2)n1	6.7	
CN(C)CCCNc1nc(NCCc2ccc(Cl)cc2)nc(NCCc2ccc(Cl)cc2)n1	0.5	Activity [13]: Active

Compound	IC50 [2] [µM]	further results
CN1CCN(Nc2nc(NCCc3ccc(Cl)cc3)nc(NCCc3ccc(Cl)cc3)n2)CC1	6.4	
CN(C)CCCNc1nc(NCCc2ccccc2)nc(NCCc2ccccc2)n1	0.67	
CN(C)CCCNc1nc(NCc2ccc(F)cc2)nc(NCc2ccc(F)cc2)n1	3.06	
N=C(N)NCCCCN(CC(N)=O)C(=O)CC1C(=O)N(CCc2ccc(Cl)cc2)CC(=O)N1CCc1ccc(Cl)cc1 (configuration not stated)		Activity [1]: 55%
COc1ccc(CCNc2nc(NCCCN(C)C)nc(NCCc3ccc(OC)cc3)n2)cc1	0.97	
NC(N)=NCCCCNc1nc(NCCc2ccc(F)cc2)nc(NCCc2ccc(F)cc2)n1	0.55	
CCCCNc1nc(NCc2ccc(C(=O)O)cc2)nc(NCc2ccc(C(=O)O)cc2)n1	229	
CN(C)CCOCCNc1nc(NCCc2ccc(F)cc2)nc(NCCc2ccc(F)cc2)n1	7.05	
NCCN1CCN(c2nc(NCCc3ccc(Cl)cc3)nc(NCCc3ccc(Cl)cc3)n2)CC1	0.96	
CN(C)CCCNc1nc(NCc2ccc(C(F)(F)F)cc2)nc(NCc2ccc(C(F)(F)F)cc2)n1	0.66	
CN1CCCC1CCN1CC(=O)N(CCc2ccc(Cl)cc2Cl)C(CC(=O)N(CCc2ccc(Cl)cc2Cl)CC(N)=O)C1=O (configuration not stated)		Activity [1]: 3%
CN(C)CCCNc1nc(NCCC2=CCCCC2)nc(NCCC2=CCCCC2)n1	218	
CN(C)CCCNc1nc(N2CCc3c([nH]c4ccccc34)C2)nc(N2CCc3c([nH]c4ccccc34)C2)n1	7	
CN(C)CCCNc1nc(NCc2ccc(Cl)cc2)nc(NCc2ccc(Cl)cc2)n1	2.62	
CN(C)CCN1CCN(c2nc(NCCc3ccc(F)cc3)nc(NCCc3ccc(F)cc3)n2)CC1	18.6	Activity [13]: Active
CN(C)CCCNc1nc(NCc2ccc(Cl)cc2Cl)nc(NCc2ccc(Cl)cc2Cl)n1	0.84	
CN(C)CCCCCNc1nc(NCCc2ccc(F)cc2)nc(NCCc2ccc(F)cc2)n1	0.1	
COC(=O)c1ccc(CNc2nc(NCCCN(C)C)nc(NCc3ccc(C(=O)OC)cc3)n2)cc1	69.1	
CCN(CC)CCCNCC(=O)N(CCc1ccc(Cl)cc1Cl)CC(=O)N(CCc1ccc(Cl)cc1Cl)CC(N)=O		Activity [1]: 99%
N=C(N)NCCCCN(CC(N)=O)C(=O)CC1C(=O)N(CCc2ccc(Cl)cc2Cl)CC(=O)N1CCc1ccc(Cl)cc1Cl (configuration not stated)		Activity [1]: 30%
CN1CCCC1CCNCC(=O)N(CCc1ccc(Cl)cc1Cl)CC(=O)N(CCc1ccc(Cl)cc1Cl)CC(N)=O (configuration not stated)		Activity [1]: 99%

Reference: ChEMBL document CHEMBL1926668, “Triazine-based vanilloid 1 receptor open channel blockers: design, synthesis, evaluation, and SAR analysis” (J Med Chem, 2011)
